Data reported in ChEMBL document CHEMBL4765301, “Discovery of novel TNNI3K inhibitor suppresses pyroptosis and apoptosis in murine myocardial infarction injury” (Eur J Med Chem, 2020).

Each compound was assayed against T1, Serine/threonine-protein kinase TNNI3K (Homo sapiens) (UniProt Q59H18) (assay: Inhibition of TNNI3K (unknown origin) assessed as residual activity at 1 uM using biotinylated CTnI as substrate by HTRF analysis relative to control). Details: not given.
T1 sequence (whole entry): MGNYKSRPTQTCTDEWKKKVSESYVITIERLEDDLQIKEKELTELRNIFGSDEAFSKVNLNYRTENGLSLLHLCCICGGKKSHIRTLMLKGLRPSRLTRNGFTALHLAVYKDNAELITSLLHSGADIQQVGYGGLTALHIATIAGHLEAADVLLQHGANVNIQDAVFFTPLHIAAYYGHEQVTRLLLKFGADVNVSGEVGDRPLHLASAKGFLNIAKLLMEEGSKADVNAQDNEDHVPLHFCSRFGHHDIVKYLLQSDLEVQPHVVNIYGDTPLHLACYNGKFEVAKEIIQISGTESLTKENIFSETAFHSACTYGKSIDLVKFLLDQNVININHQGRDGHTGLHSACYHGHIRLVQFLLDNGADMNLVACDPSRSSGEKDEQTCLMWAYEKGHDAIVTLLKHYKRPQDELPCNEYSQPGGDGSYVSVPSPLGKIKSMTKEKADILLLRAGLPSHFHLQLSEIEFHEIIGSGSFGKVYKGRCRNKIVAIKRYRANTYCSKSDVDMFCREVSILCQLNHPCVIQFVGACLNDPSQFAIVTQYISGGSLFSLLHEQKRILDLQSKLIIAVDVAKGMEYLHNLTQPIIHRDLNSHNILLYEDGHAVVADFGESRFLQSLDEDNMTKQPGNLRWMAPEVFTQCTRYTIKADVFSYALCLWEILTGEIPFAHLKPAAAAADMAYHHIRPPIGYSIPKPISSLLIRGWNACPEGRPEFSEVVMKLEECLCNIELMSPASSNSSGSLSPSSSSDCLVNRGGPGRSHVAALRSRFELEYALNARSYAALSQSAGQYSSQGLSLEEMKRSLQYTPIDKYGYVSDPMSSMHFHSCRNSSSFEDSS
How it was run: (§1)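 TNNI3K was assayed by HTRF using a GST-tagged TNNI3K kinase domain and a biotinylated cardiac troponin I substrate peptide, followed by the two HTRF detection reagents. Compounds were screened at 1.0 µM, then IC50s were determined.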

SMILES | Activity [%]
CCC(=O)Nc1cc(Nc2ncnc3sc4c(c23)CCN(CCCN2CCOCC2)C4)ccc1N(C)C | 37
CN(C)c1ccc(Nc2ncnc3sc4c(c23)CCNC4)cc1NC(=O)c1ccncc1 | 39
CN(C)CCCN1CCc2c(sc3ncnc(Nc4ccc(N(C)C)c(NC(=O)c5cccs5)c4)c23)C1 | 33

These compounds were tested against Epidermal growth factor receptor (Homo sapiens) (UniProt P00533) (assay: Inhibition of recombinant human EGFR (696 to end residues) assessed as residual activity at 1 uM using poly(Glu, Tyr) 4:1 as substrate incubated for 40 mins by [gamma-33P]-ATP scintillation counting based radiometry assay relative to control). Details: not given.
Sequence of Epidermal growth factor receptor (Homo sapiens) (P00533 whole entry): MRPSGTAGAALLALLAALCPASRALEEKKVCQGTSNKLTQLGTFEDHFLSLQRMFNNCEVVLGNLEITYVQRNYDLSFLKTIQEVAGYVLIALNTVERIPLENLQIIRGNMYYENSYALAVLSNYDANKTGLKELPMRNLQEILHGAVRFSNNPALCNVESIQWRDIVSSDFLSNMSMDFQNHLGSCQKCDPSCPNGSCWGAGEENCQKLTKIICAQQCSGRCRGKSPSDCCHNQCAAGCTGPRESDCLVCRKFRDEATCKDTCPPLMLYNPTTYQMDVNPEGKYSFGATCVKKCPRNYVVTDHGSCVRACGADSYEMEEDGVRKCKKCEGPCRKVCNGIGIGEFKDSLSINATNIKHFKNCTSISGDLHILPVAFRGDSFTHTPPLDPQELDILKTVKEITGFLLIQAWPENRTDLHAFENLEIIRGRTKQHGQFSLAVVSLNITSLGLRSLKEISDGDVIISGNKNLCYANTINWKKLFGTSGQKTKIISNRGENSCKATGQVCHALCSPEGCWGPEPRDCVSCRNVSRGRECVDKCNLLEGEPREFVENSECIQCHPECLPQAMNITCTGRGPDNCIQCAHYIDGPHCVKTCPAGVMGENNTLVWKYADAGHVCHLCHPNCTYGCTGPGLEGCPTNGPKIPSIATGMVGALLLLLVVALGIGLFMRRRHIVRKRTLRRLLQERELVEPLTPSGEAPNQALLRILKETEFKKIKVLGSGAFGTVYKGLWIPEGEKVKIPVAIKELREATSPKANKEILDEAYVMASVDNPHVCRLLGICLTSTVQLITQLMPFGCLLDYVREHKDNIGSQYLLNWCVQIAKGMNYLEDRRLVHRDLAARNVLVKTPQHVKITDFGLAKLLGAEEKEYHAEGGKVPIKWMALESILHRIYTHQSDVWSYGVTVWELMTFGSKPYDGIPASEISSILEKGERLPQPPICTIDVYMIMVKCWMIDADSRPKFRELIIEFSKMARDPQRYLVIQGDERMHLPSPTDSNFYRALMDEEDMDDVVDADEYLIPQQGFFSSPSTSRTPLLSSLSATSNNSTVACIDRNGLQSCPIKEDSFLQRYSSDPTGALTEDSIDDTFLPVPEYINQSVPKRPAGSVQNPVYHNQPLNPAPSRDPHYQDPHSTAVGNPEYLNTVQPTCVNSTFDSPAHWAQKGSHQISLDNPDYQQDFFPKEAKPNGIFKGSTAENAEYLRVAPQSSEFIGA

SMILES | Activity [%]
CCC(=O)Nc1cc(Nc2ncnc3sc4c(c23)CCN(CCCN2CCOCC2)C4)ccc1N(C)C | 105
CN(C)c1ccc(Nc2ncnc3sc4c(c23)CCNC4)cc1NC(=O)c1ccncc1 | 90
CN(C)CCCN1CCc2c(sc3ncnc(Nc4ccc(N(C)C)c(NC(=O)c5cccs5)c4)c23)C1 | 86

These compounds were tested against Receptor tyrosine-protein kinase erbB-2 (Homo sapiens) (UniProt P04626) (assay: Inhibition of recombinant human HER2 (676 to end residues) assessed as residual activity at 1 uM using poly(Glu, Tyr) 4:1 as substrate incubated for 40 mins by [gamma-33P]-ATP scintillation counting based radiometry assay relative to control). Details: not given.
Sequence of Receptor tyrosine-protein kinase erbB-2 (Homo sapiens) (P04626 whole entry): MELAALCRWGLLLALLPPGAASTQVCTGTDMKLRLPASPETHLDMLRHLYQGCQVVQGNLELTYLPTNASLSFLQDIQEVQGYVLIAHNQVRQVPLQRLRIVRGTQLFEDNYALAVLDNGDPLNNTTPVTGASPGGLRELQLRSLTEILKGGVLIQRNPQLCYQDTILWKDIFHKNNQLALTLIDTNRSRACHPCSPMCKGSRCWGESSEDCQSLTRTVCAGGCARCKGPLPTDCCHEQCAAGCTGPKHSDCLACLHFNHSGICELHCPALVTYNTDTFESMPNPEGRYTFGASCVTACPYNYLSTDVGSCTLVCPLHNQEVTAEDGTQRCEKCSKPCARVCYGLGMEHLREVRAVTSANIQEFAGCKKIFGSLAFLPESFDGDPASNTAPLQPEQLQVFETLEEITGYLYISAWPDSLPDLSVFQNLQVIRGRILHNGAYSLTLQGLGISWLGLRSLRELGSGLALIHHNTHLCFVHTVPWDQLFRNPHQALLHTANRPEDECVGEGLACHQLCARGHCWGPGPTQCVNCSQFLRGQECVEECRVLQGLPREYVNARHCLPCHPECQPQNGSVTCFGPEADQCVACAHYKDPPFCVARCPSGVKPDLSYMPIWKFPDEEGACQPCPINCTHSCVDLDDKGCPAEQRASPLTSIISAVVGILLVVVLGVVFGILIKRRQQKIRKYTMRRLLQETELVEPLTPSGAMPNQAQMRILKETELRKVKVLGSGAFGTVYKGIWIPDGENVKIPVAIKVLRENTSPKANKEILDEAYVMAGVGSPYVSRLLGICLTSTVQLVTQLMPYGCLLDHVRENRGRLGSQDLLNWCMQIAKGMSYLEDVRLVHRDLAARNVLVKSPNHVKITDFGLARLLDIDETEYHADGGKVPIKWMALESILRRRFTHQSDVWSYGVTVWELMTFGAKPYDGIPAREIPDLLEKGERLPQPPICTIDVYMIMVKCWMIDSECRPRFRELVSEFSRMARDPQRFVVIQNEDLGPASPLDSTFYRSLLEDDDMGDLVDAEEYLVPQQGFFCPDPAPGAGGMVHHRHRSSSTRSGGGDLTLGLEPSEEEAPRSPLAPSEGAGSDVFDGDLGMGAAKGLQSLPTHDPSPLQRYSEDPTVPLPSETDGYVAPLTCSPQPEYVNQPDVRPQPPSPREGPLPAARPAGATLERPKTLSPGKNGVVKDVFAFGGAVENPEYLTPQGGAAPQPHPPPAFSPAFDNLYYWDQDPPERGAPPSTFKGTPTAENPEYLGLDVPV

SMILES | Activity [%]
CCC(=O)Nc1cc(Nc2ncnc3sc4c(c23)CCN(CCCN2CCOCC2)C4)ccc1N(C)C | 108
CN(C)c1ccc(Nc2ncnc3sc4c(c23)CCNC4)cc1NC(=O)c1ccncc1 | 109
CN(C)CCCN1CCc2c(sc3ncnc(Nc4ccc(N(C)C)c(NC(=O)c5cccs5)c4)c23)C1 | 102

These compounds were tested against Vascular endothelial growth factor receptor 1 (Homo sapiens) (UniProt P17948) (assay: Inhibition of recombinant human FLT1 (783 to end residues) assessed as residual activity at 1 uM using KKKSPGEYVNIEFG as substrate incubated for 40 mins by [gamma-33P]-ATP scintillation counting based radiometry assay relative to control). Details: not given.

SMILES | Activity [%]
CCC(=O)Nc1cc(Nc2ncnc3sc4c(c23)CCN(CCCN2CCOCC2)C4)ccc1N(C)C | 90
CN(C)c1ccc(Nc2ncnc3sc4c(c23)CCNC4)cc1NC(=O)c1ccncc1 | 103
CN(C)CCCN1CCc2c(sc3ncnc(Nc4ccc(N(C)C)c(NC(=O)c5cccs5)c4)c23)C1 | 98

Each compound was assayed against Vascular endothelial growth factor receptor 2 (Homo sapiens) (UniProt P35968) (assay: Inhibition of recombinant human KDR (790 to end residues) assessed as residual activity at 1 uM using myelin basic protein as substrate incubated for 40 mins by [gamma-33P]-ATP scintillation counting based radiometry assay relative to control). Details: not given.
Sequence of Vascular endothelial growth factor receptor 2 (Homo sapiens) (P35968 whole entry): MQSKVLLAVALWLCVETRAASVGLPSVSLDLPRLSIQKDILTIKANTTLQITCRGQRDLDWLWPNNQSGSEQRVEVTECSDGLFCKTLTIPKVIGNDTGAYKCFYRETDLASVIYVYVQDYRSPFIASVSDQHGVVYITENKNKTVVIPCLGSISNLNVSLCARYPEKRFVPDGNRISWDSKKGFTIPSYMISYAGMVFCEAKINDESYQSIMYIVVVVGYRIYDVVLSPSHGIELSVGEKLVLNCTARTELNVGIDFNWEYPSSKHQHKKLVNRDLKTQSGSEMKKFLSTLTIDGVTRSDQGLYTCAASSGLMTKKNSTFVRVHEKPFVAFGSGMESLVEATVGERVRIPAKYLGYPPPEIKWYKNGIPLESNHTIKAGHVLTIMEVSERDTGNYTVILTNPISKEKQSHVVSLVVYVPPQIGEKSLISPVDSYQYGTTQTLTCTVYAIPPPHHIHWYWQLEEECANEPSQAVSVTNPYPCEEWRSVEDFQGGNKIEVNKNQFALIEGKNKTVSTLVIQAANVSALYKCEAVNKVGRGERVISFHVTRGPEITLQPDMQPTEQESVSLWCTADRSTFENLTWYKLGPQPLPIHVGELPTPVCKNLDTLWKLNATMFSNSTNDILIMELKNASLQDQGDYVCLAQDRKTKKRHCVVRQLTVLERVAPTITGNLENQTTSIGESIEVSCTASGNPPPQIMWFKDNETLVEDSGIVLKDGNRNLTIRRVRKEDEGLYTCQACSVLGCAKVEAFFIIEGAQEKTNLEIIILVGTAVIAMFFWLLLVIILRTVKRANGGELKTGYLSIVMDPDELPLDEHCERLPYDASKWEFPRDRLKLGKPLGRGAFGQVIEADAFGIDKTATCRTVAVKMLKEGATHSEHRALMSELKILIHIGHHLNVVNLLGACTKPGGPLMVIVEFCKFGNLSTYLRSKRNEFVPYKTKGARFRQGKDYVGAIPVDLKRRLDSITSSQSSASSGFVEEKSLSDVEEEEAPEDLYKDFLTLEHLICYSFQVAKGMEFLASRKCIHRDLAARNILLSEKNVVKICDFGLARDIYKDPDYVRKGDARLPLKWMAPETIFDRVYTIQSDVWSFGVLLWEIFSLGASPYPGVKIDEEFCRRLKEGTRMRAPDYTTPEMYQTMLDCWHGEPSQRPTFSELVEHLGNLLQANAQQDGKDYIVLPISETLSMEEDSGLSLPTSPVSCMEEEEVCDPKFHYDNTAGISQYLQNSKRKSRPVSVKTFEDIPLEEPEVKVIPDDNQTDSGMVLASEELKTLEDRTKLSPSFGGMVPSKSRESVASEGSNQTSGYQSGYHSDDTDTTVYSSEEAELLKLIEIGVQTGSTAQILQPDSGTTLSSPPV

SMILES | Activity [%]
CCC(=O)Nc1cc(Nc2ncnc3sc4c(c23)CCN(CCCN2CCOCC2)C4)ccc1N(C)C | 86
CN(C)c1ccc(Nc2ncnc3sc4c(c23)CCNC4)cc1NC(=O)c1ccncc1 | 92
CN(C)CCCN1CCc2c(sc3ncnc(Nc4ccc(N(C)C)c(NC(=O)c5cccs5)c4)c23)C1 | 81

Each compound was assayed against T2, Serine/threonine-protein kinase TNNI3K (Homo sapiens, UniProt Q59H18) (assay: Inhibition of TNNI3K (unknown origin) using biotinylated CTnI as substrate by HTRF analysis). Details: not given.
T2 sequence (Q59H18 whole entry): T1 sequence (whole entry)
How it was run: as §1

SMILES | IC50 [nM]
CCC(=O)Nc1cc(Nc2ncnc3sc4c(c23)CCN(CCCN2CCOCC2)C4)ccc1N(C)C | 480
CN(C)c1ccc(Nc2ncnc3sc4c(c23)CCNC4)cc1NC(=O)c1ccncc1 | 960
CN(C)CCCN1CCc2c(sc3ncnc(Nc4ccc(N(C)C)c(NC(=O)c5cccs5)c4)c23)C1 | 570

The compounds below were run on H9c2 (assay: Cytoprotective activity against OGD-induced cell death in rat H9c2 cells assessed as cell viability at 1 uM incubated for 24 hrs by MTT assay (reference value: 42.08 to 49.11 %)). Details: read-out: Activity.
Assay type: functional

SMILES | viability at 1 µM [%]
CCC(=O)Nc1cc(Nc2ncnc3sc4c(c23)CCN(CCCN2CCOCC2)C4)ccc1N(C)C | 62.4
CN(C)c1ccc(Nc2ncnc3sc4c(c23)CCNC4)cc1NC(=O)c1ccncc1 | 53
CN(C)CCCN1CCc2c(sc3ncnc(Nc4ccc(N(C)C)c(NC(=O)c5cccs5)c4)c23)C1 | 58.5

These compounds were tested on H9c2 (assay: Cytoprotective activity against OGD-induced cell death in rat H9c2 cells assessed as cell viability at 10 uM incubated for 24 hrs by MTT assay (reference value: 42.08 to 49.11 %)). Details: read-out: Activity.
Assay type: functional

SMILES | viability at 10 µM [%]
CCC(=O)Nc1cc(Nc2ncnc3sc4c(c23)CCN(CCCN2CCOCC2)C4)ccc1N(C)C | 82.2
CN(C)c1ccc(Nc2ncnc3sc4c(c23)CCNC4)cc1NC(=O)c1ccncc1 | 68.1
CN(C)CCCN1CCc2c(sc3ncnc(Nc4ccc(N(C)C)c(NC(=O)c5cccs5)c4)c23)C1 | 78.5
